Test [1] concerns the target Casein kinase II (Homo sapiens) (UniProt P67870+P68400+P19784). Kind of test: Inhibition of human recombinant CK2 at 10 uM. It counts as protein-complex assay.
Test [2] deals with Cyclin-dependent kinase 7/ cyclin H (Homo sapiens) (UniProt P51946+P50613). Kind of test: Inhibition of human recombinant CDK7/cyclin H/MAT1 at 10 uM. Type of test: protein-complex assay.
Test [3] concerns the target MAP kinase-activated protein kinase 5 (Homo sapiens) (UniProt Q8IW41). Kind of test: Inhibition of human recombinant PRAK at 10 uM.
Test [4] addresses T1, Retinoblastoma-associated protein (Homo sapiens) (UniProt P06400).
T1 sequence (whole entry): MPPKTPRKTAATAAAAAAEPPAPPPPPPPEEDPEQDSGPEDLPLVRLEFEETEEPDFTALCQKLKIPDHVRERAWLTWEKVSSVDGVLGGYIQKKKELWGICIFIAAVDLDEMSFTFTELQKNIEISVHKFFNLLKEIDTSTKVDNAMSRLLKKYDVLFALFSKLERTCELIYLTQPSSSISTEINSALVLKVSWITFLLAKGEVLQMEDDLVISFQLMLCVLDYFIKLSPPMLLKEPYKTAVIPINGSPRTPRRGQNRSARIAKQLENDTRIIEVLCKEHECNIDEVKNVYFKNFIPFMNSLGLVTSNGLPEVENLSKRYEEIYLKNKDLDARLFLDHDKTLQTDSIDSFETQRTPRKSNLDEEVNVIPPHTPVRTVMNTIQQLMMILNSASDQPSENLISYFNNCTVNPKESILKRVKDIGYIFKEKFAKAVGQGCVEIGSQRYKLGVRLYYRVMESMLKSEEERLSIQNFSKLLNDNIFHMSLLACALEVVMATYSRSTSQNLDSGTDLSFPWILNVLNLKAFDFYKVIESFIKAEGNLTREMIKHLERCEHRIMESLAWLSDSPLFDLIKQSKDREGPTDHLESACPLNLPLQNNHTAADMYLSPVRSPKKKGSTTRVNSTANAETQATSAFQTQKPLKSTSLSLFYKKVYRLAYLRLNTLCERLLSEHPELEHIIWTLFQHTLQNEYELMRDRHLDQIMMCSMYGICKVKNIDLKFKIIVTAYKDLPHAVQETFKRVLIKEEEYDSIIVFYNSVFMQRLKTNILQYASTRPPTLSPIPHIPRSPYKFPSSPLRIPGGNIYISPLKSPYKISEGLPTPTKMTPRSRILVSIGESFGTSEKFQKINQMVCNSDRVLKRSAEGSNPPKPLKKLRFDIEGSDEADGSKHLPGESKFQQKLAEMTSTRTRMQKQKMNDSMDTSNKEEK
Kind of test: Inhibition of retinoblastoma protein in human HT-29 cells assessed as reduction of CDK4 level at 2.5 to 40 uM after 24 hrs by immunoblotting. It counts as cell-based.

Test [5] addresses Glycogen synthase kinase-3 beta (Homo sapiens) (UniProt P49841). Put plainly: Inhibition of human recombinant GSK3B at 10 uM.
Test [6] concerns RPMI-8226. Put plainly: Cell cycle arrest in human RPMI8226 cells assessed as accumulation at G2/M phase after 24 hrs using propidium iodide and BrdU staining by flow cytometry. It counts as functional, cell-based. The procedure, abridged: (§1)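 Asynchronously growing RPMI-8226 multiple myeloma cells were exposed for 24 h. Cells were double-stained with propidium iodide and BrdU and analysed by flow cytometry for G1, S, G2/M and BrdU-positive fractions. The subG1 population was taken as indicative of apoptosis.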

In test [7] the test system is MCF7. Put plainly: Cell cycle arrest in human MCF7 cells assessed as accumulation at G2/M phase after 24 hrs using propidium iodide and BrdU staining by flow cytometry. It counts as functional, cell-based. The essentials:
(§2)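 Subconfluent MCF-7 cells were treated for 24 h at a range of concentrations. They were pulse-labelled with 10 μM BrdU for 30 min at 37 °C, then trypsinized and fixed in ice-cold 70% ethanol. DNA was denatured in 2 M HCl and neutralized with borate. Cells were stained with fluorescein anti-BrdU and with propidium iodide plus RNase A, then analysed by flow cytometry at 488 nm.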

Test [8] addresses Dual specificity mitogen-activated protein kinase kinase 1 (Homo sapiens) (UniProt Q02750). Kind of test: Inhibition of human recombinant MEK1 at 10 uM.
Test [9] concerns MCF7. Kind of test: Cell cycle arrest in human MCF7 cells assessed as decrease in S phase cell population after 24 hrs using propidium iodide and BrdU staining by flow cytometry. Type of test: functional, cell-based. The procedure, abridged: as §2
The test system of test [10] is RPMI-8226. Put plainly: Cell cycle arrest in human RPMI8226 cells assessed as decrease in S phase cell population after 24 hrs using propidium iodide and BrdU staining by flow cytometry. It counts as functional, cell-based. The procedure, abridged: as §1
For test [11], the target named is CDK9/cyclin T1 (Homo sapiens) (UniProt O60563+P50750). Kind of test: Inhibition of human recombinant CDK9/cyclin T1 at 10 uM. It counts as protein-complex assay.
Test [12] deals with RPMI-8226. Put plainly: Cell cycle arrest in human RPMI8226 cells assessed as accumulation at sub-G1 phase after 24 hrs using propidium iodide and BrdU staining by flow cytometry. Type of test: functional, cell-based. The essentials:
as §1

Test [13] deals with Glycogen synthase kinase-3 alpha (Homo sapiens) (UniProt P49840). Put plainly: Inhibition of human recombinant GSK3A at 10 uM.
Glycogen synthase kinase-3 alpha (Homo sapiens), sequence (P49840 2-483 limits assumed): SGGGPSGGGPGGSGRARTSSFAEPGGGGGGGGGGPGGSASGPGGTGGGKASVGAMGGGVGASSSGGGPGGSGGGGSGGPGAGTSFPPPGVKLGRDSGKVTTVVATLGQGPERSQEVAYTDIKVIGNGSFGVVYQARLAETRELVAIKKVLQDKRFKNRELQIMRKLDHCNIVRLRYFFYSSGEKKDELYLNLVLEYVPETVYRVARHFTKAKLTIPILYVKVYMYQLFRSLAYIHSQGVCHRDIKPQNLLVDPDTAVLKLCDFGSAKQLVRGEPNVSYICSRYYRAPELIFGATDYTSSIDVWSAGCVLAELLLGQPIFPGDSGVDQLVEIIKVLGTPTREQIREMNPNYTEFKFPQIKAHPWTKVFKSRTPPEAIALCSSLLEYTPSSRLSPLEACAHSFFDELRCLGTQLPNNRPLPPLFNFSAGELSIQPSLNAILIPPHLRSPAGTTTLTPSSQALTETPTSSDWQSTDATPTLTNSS
The test system of test [14] is MCF7. Kind of test: Cell cycle arrest in human MCF7 cells assessed as reduction of actively replicating DNA level at 80 uM after 24 hrs using propidium iodide and BrdU staining by flow cytometry. Type of test: functional, cell-based. The procedure, abridged:
as §2

Test [15] concerns U2OS. To be noted: Homo sapiens, 10 uM.
The target of test [16] is Cellular tumor antigen p53 (Homo sapiens) (UniProt P04637). Kind of test: Induction of p53-dependent transcriptional activity in human MCF7 cells assessed as increase of p21 WAF1 level at 20 uM after 24 hrs by immunofluorescence assay. Type of test: cell-based.
Cellular tumor antigen p53 (Homo sapiens), sequence (P04637 whole entry, looked up, canonical isoform): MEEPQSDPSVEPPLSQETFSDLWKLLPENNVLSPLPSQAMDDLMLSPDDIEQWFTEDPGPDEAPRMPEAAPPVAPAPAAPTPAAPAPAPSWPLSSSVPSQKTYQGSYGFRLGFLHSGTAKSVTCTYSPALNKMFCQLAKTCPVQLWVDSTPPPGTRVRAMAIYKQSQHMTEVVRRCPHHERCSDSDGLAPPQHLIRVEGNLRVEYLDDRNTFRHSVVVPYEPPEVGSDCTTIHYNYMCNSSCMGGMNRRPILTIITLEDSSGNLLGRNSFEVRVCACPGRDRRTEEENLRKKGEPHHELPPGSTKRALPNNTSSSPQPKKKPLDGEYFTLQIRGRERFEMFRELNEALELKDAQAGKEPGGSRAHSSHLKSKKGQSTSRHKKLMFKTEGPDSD
Test [17] has as its target Casein kinase I isoform alpha (Homo sapiens) (UniProt P48729). Kind of test: Inhibition of human recombinant CK1 at 10 uM.
Test [18] has as its system MCF7. Put plainly: Cell cycle arrest in human MCF7 cells assessed as accumulation at sub-G1 phase after 24 hrs using propidium iodide and BrdU staining by flow cytometry. Type of test: functional, cell-based. The essentials: as §2
Test [19] deals with Ribosomal protein S6 kinase alpha-5 (Homo sapiens) (UniProt O75582). Put plainly: Inhibition of human recombinant MSK1 at 10 uM.
Ribosomal protein S6 kinase alpha-5 (Homo sapiens), sequence (O75582 whole entry, looked up): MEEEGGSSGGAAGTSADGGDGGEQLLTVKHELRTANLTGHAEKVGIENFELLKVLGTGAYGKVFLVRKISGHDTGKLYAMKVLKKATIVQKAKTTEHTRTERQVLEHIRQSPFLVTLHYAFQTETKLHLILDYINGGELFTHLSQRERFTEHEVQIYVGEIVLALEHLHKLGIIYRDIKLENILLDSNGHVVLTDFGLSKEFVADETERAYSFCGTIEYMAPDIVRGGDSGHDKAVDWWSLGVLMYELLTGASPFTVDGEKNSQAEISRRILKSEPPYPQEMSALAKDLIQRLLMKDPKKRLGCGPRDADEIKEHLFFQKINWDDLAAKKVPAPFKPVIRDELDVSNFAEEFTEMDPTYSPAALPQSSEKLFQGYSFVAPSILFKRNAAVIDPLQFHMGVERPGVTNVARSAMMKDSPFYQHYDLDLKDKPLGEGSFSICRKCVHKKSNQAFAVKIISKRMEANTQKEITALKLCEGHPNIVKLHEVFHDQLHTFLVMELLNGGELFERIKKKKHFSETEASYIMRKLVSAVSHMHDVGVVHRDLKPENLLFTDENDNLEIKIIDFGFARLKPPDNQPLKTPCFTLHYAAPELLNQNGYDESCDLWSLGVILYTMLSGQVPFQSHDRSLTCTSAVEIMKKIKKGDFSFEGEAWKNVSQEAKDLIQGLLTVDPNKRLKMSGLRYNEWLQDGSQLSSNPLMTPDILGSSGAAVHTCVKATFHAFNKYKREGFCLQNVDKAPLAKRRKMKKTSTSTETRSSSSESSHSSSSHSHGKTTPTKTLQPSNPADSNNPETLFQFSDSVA
For test [20], the system named is RPMI-8226. Kind of test: Cell cycle arrest in human RPMI8226 cells assessed as reduction of actively replicating DNA level at 80 uM after 24 hrs using propidium iodide and BrdU staining by flow cytometry. Type of test: functional, cell-based. The procedure, abridged:
as §1

In test [21] the target is T1, Retinoblastoma-associated protein (Homo sapiens). Kind of test: Inhibition of retinoblastoma protein in human HT-29 cells assessed as reduction of cyclin A level at 2.5 to 40 uM after 24 hrs by immunoblotting. It counts as cell-based.
In another test the target is CDK9/cyclin T1 (Homo sapiens, UniProt P50750). Put plainly: Inhibition of human recombinant CDK9/cyclin T1. It counts as protein-complex assay.
CDK9/cyclin T1, sequence (O60563 whole entry): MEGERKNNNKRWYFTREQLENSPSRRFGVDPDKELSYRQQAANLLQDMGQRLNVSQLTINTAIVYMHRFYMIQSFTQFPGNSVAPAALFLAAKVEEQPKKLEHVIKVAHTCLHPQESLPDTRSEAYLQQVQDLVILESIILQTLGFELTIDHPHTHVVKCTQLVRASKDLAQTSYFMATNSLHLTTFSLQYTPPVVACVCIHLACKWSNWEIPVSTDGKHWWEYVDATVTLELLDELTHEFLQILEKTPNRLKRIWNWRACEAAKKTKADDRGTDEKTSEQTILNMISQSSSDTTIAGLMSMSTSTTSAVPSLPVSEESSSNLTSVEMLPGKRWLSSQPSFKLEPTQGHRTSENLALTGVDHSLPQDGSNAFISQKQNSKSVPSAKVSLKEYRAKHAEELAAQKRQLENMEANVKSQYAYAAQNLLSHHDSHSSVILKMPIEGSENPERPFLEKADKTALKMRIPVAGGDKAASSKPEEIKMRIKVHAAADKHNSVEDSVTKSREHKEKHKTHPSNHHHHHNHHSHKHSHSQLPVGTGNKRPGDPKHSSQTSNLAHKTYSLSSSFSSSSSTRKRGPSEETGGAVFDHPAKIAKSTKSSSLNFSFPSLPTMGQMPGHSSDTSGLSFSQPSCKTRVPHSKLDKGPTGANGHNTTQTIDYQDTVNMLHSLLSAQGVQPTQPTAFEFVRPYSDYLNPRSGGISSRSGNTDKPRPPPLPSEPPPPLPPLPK
CDK9/cyclin T1, sequence (P50750 whole entry): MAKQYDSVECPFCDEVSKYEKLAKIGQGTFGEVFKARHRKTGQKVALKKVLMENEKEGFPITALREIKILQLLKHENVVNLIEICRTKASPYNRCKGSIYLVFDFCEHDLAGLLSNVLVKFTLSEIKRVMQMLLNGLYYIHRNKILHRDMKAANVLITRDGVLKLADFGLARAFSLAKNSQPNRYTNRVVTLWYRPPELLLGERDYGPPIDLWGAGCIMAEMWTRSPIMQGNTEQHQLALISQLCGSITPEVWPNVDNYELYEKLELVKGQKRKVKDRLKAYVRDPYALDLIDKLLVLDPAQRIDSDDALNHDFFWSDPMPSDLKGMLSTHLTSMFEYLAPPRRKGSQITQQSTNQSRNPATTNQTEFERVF
Test [22] deals with Cyclin-dependent kinase 2/cyclin E1 (Homo sapiens, UniProt P24941). Put plainly: Inhibition of human recombinant CDK2/cyclin E. It counts as protein-complex assay.
Test [23] deals with Cyclin-dependent kinase 7/ cyclin H (Homo sapiens, UniProt P50613). Kind of test: Inhibition of human recombinant CDK7/cyclin H/MAT1. Type of test: protein-complex assay.
Cyclin-dependent kinase 7/ cyclin H, sequence (P51946 whole entry): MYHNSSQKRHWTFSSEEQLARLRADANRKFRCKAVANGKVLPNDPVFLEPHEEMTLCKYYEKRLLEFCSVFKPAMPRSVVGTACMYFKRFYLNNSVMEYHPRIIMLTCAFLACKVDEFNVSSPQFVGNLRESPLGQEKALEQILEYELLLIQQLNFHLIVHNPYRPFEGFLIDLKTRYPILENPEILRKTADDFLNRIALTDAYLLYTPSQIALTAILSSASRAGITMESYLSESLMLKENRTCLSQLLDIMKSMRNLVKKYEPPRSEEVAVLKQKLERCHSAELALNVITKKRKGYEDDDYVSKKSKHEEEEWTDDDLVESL
Cyclin-dependent kinase 7/ cyclin H, sequence (P50613 whole entry): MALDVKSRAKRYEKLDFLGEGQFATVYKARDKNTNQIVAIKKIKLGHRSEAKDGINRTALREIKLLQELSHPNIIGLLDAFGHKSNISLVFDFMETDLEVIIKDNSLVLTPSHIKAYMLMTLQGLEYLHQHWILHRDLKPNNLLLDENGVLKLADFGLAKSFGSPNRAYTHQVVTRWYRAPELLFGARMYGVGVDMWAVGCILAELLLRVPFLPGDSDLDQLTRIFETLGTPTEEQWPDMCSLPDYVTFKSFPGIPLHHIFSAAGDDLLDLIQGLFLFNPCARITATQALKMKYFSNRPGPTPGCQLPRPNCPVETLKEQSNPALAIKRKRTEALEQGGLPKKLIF
The target of test [24] is Cyclin-dependent kinase 5/CDK5 activator 1 (Homo sapiens, UniProt Q00535). Kind of test: Inhibition of human recombinant CDK5/p35. Type of test: protein-complex assay.
Test [25] has as its system U2OS. Put plainly: Reduction of homologous recombination in human DR-U2OS-GFP cells expressing I-SceI nuclease at 0.1 uM after 56 hrs […] relative to control. Type of test: functional.

Active and inactive are the calls of the source. The calls are words filed in the database; no cut-off is given here.

Casein kinase I isoform alpha (Homo sapiens), sequence (P48729 2-337 limits assumed): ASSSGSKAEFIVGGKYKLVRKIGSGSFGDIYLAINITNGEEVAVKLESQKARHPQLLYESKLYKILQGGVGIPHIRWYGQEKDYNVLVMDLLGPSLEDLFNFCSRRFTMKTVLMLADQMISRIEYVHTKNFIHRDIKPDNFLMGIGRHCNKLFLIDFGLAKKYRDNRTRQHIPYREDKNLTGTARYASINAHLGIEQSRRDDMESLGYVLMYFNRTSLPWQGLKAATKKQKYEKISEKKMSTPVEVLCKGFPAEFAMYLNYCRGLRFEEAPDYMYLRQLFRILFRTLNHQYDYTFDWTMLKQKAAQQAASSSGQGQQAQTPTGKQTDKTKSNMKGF
MAP kinase-activated protein kinase 5 (Homo sapiens), sequence (Q8IW41 whole entry): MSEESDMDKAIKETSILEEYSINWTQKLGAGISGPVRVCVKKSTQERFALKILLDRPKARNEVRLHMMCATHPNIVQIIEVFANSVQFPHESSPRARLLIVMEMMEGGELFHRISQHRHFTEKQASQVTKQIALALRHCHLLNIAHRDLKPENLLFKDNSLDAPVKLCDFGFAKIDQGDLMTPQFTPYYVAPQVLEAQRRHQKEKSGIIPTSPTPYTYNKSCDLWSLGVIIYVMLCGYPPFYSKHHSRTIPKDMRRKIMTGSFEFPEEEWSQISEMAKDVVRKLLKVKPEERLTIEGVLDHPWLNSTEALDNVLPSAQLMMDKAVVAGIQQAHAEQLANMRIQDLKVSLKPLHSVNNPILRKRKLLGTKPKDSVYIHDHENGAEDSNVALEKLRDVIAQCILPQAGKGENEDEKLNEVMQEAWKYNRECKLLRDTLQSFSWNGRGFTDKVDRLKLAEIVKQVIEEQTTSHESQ
Dual specificity mitogen-activated protein kinase kinase 1 (Homo sapiens), sequence (Q02750 whole entry): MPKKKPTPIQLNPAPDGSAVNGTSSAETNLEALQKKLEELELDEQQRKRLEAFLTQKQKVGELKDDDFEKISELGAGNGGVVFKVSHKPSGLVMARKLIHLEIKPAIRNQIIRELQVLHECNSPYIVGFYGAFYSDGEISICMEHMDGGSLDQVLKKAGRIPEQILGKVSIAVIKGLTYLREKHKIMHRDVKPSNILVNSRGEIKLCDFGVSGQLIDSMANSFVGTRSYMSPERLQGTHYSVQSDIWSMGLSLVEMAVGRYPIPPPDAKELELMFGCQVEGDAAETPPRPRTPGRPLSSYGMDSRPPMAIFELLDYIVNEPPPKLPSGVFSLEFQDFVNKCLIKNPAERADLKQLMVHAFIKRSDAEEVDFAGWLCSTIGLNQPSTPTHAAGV

On to `CC[C@H](CO)Nc1nc(NCc2ccccc2)c2ncn(C(C)C)c2n1`, for which the inhibition in [1] was found to be 10%; in [2], 87%; in test [3] it was 28%; in test [5], 25%; in [8] it was 38%; in [11], 87%. The inhibition came out at 13% in test [13], 1% in test [17] and 29% in [19]. Further, the inhibition result (in test [4]; in the test with U2OS [15]) was “inactive” throughout. Moreover, the outcome with RPMI-8226 [6], in the test with MCF7 [7], in the test with MCF7 [9], in the test with RPMI-8226 [10], with RPMI-8226 [12] and with MCF7 [14] was Active. For the same compound, the outcome (in test [16]; in the test on MCF7 [18]; with RPMI-8226 [20]) was Active. In test [21], the inhibition entry was “Active”.

Regarding `CC[C@H](CO)Nc1nc(NCc2ccccc2)c2n[nH]c(C(C)C)c2n1`, the IC50 on CDK9/cyclin T1 turned out to be 1000 nM; in test [22] it was 40 nM; in test [23] it was 160 nM; in [24], 200 nM.

In the case of `CN1CC[C@H](c2c(O)cc(O)c3c(=O)cc(-c4ccccc4Cl)oc23)[C@H](O)C1` [ALVOCIDIB], in the test with U2OS [25], the inhibition at 0.1 µM was 62%.
